This is an account of results in ChEMBL document CHEMBL4270620, “Synthesis and anti-fibrosis activity study of 14-deoxyandrographolide-19-oic acid and 14-deoxydidehydroandrographolide-19-oic acid derivatives” (Eur J Med Chem, 2018).

The structures appear in SMILES notation. Active and inactive are the calls of the source. The rule behind the calls is not given here.

Data set [1] has as its system NIH3T3. As to the kind of experiment: Antifibrotic activity against mouse NIH/3T3 cells assessed as inhibition of cell proliferation after 72 hrs by MTT assay. Type of data set: functional, cell-based. The method in brief: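 NIH-3T3 seeded at 5000 cells/well in DMEM/F12 with 10% FBS, allowed to attach 24 h, then exposed 72 h to graded compound concentrations. MTT (5 mg/mL stock) added for 2–4 h, formazan dissolved in DMSO, OD read at 490 nm. IC50 from regression equation; three repeats, mean.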

Data set [2] concerns NIH3T3. As to the kind of experiment: Antifibrotic activity against mouse NIH/3T3 cells assessed as inhibition of alpha-SMA mRNA level at 500 nM measured after 24 hrs by qRT-PCR method. It is filed as functional, cell-based. The method in brief: (§1)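 NIH-3T3 (DMEM/F12, 10% FBS, 37 °C, 5% CO2) given 500 nM compound without TGF-β1 for 24 h. Total RNA extracted; qPCR of α-SMA, FN, COL1A1 run 40 cycles (95 °C 5 s, 60 °C 60 s). Normalized to GAPDH, relative expression by 2^-ΔΔCt. Mean of three experiments ± SD.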

For data set [3], the system named is NIH3T3. Nature of the data set: Antifibrotic activity against mouse NIH/3T3 cells assessed as inhibition of TGFbeta1-induced increase in COL1A1 mRNA level at 500 nM preincubated for 1 hr followed by TGFbeta-1 addition measured after 24 hrs by qRT-PCR method. It is filed as functional, cell-based. A digest of the protocol:
(§2)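 NIH-3T3 cells pretreated 1 h with 500 nM compound, then stimulated with rat TGF-β1 5 ng/ml for 24 h. RNA extracted and qPCR run 40 cycles (95 °C 5 s / 60 °C 60 s). Transcripts normalized to GAPDH, fold change by 2^-ΔΔCt. n = 3, means ± SD.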

The subject of data set [4] is NIH3T3. As to the kind of experiment: Antifibrotic activity against mouse NIH/3T3 cells assessed as inhibition of COL1A1 mRNA level at 500 nM measured after 24 hrs by qRT-PCR method. Type of data set: functional, cell-based. The method in brief:
as §1

Data set [5] concerns NIH3T3. Nature of the data set: Antifibrotic activity against mouse NIH/3T3 cells assessed as inhibition of TGFbeta1-induced increase in FN mRNA level at 500 nM preincubated for 1 hr followed by TGFbeta-1 addition measured after 24 hrs by qRT-PCR method. It is filed as functional, cell-based. A digest of the protocol:
as §2

The test system of data set [6] is NIH3T3. Nature of the data set: Antifibrotic activity against mouse NIH/3T3 cells assessed as inhibition of FN mRNA level at 500 nM measured after 24 hrs by qRT-PCR method. Type of data set: functional, cell-based. A digest of the protocol: as §1
Data set [7] concerns NIH3T3. Nature of the data set: Antifibrotic activity against mouse NIH/3T3 cells assessed as inhibition of TGFbeta1-induced increase in alpha-SMA mRNA level at 500 nM preincubated for 1 hr followed by TGFbeta-1 addition measured after 24 hrs by qRT-PCR method. Type of data set: functional, cell-based. A digest of the protocol: as §2
Data set [8] deals with NIH3T3. As to the kind of experiment: Antifibrotic activity against mouse NIH/3T3 cells assessed as inhibition of TGFbeta1-induced increase in alpha-SMA protein expression by measuring ratio of alpha-SMA to beta-actin protein level at 500 nM preincubated for 1 hr followed by TGFbeta-1 addition measured after 24 hrs by Western blot method (reference value: 0.87). Type of data set: functional. A digest of the protocol: (§3)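 Western blot of NIH-3T3 treated with 500 nM compound plus rat TGF-β1 5 ng/ml for 24 h; PBS as control. RIPA/1% PMSF lysates quantified by BCA, run on 10% SDS-PAGE and blotted to PVDF. Blocked in 5% milk; α-SMA, FN, COL1A1 primaries 1:1000 overnight at 4 °C; HRP secondary 1:5000 for 2 h; ECL. Band intensity relative to β-actin. Three repeats, means ± SD.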

Data set [9] can be described thus: Inhibition of cell proliferation in HUVEC at 80 uM after […] by MTT assay relative to control. It is filed as cell-based. Particulars: human, HUVEC cells. A digest of the protocol: (§4)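 MTT test on HUVEC (DMEM/F12, 10% FBS) plated at 5000 cells/well, attached 24 h, then treated at 1, 10, 40 and 80 μM for the period printed as 42 h. MTT (5 mg/mL stock) incubated 2–4 h, formazan dissolved in DMSO, absorbance at 490 nm. Proliferation relative to control; mean of three experiments.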

Data set [10] can be described thus: Inhibition of cell proliferation in HUVEC at 10 uM […] by MTT assay relative to control. Type of data set: cell-based. Particulars: human, HUVEC cells. The method in brief:
as §4

The subject of data set [11] is NIH3T3. As to the kind of experiment: Antifibrotic activity against mouse NIH/3T3 cells assessed as inhibition of TGFbeta1-induced increase in COL1A1 protein expression by measuring ratio of COL1A1 to beta-actin protein level at 500 nM preincubated for 1 hr followed by TGFbeta-1 addition measured after 24 hrs by Western blot method (reference value: 0.26). It is filed as functional. The method in brief: as §3

The test system of data set [12] is NIH3T3. Nature of the data set: Antifibrotic activity against mouse NIH/3T3 cells assessed as inhibition of TGFbeta1-induced increase in FN protein expression by measuring ratio of FN to beta-actin protein level at 500 nM preincubated for 1 hr followed by TGFbeta-1 addition measured after 24 hrs by Western blot method (reference value: 0.95). Type of data set: functional. The method in brief: as §3

Setting [13] is: Mus musculus, NIH3T3, 72 h, read-out: IC50.

In the case of `C=C1CC[C@H]2[C@@](C)(CC[C@@H](OC(C)=O)[C@@]2(C)C(=O)OCc2ccccn2)[C@@H]1/C=C/C1=CCOC1=O`, the IC50 with NIH3T3 [1] (setting [13]) turned out to be 34.9 µM.
Take `C=C1CC[C@H]2[C@@](C)(CC[C@@H](OC(C)=O)[C@@]2(C)C(=O)OC)[C@@H]1/C=C/C1=CCOC1=O`: the IC50 in the data set with NIH3T3 [1] (setting [13]) was determined as 32.2 µM.
Take `C=C1CC[C@H]2[C@@](C)(CC[C@@H](O)[C@@]2(C)C(=O)OCc2ccccc2)[C@@H]1C/C=C1\C=COC1=O`: the IC50 with NIH3T3 [1] (setting [13]) turned out to be 177 µM.
Take `C=C1CC[C@H]2[C@@](C)(CC[C@@H](O)[C@@]2(C)C(=O)OCc2ccccn2)[C@@H]1CCC1=CCOC1=O`: the 50% inhibitory concentration (IC50) in the data set on NIH3T3 [1] (setting [13]) was 79.8 µM.
In the case of `C=C1CC[C@H]2[C@@](C)(CC[C@@H](O)[C@@]2(C)C(=O)OC)[C@@H]1CCC1=CCOC1=O`, in the data set on NIH3T3 [1] (setting [13]), the IC50 amounted to 60.6 µM.
In the case of `C=C1CC[C@H]2[C@@](C)(CC[C@@H](O)[C@@]2(C)C(=O)OC)[C@@H]1C/C=C1\C=COC1=O`, the IC50 in the data set with NIH3T3 [1] (setting [13]) turned out to be 177 µM.
On to `C=C1CC[C@@H]2[C@](C)(CO)[C@H](O)CC[C@@]2(C)[C@@H]1/C=C/C1=CCOC1=O`, for which the inhibition result with NIH3T3 [2], in the data set with NIH3T3 [3], with NIH3T3 [4], in the data set on NIH3T3 [5], with NIH3T3 [6] and in the data set with NIH3T3 [7] was “Active” throughout. The IC50 in the data set on NIH3T3 [1] (setting [13]) was found to be 64.3 µM.
For `C=C1CC[C@H]2[C@@](C)(CC[C@@H](O)[C@@]2(C)C(=O)OCc2ccccc2)[C@@H]1CCC1=CCOC1=O`, the IC50 in the data set with NIH3T3 [1] (setting [13]) amounted to 37.9 µM.
As for `C=C1CC[C@H]2[C@@](C)(CC[C@@H](O)[C@@]2(C)C(=O)OCc2ccccc2)[C@@H]1/C=C/C1=CCOC1=O`, the inhibition entry in the data set on NIH3T3 [2], in the data set on NIH3T3 [3], with NIH3T3 [4], with NIH3T3 [5], in the data set with NIH3T3 [6] and in the data set with NIH3T3 [7] was “Active” each time. Further, the values for the Ratio in the data set with NIH3T3 [8], in the data set on NIH3T3 [11] and in the data set on NIH3T3 [12] were 0.39, 0.42 and 0.47, respectively. In addition, testing at 80 µM in data set [9] gave an inhibition of 68.7%. The molecule also returned an inhibition at 10 µM in data set [10] of 9.7%. For the same molecule, in the data set on NIH3T3 [1] (setting [13]), the 50% inhibitory concentration (IC50) is 13.6 µM.
Consider `C=C1CC[C@@H]2[C@](C)(CO)[C@H](O)CC[C@@]2(C)[C@@H]1C/C=C1/C(=O)OC[C@H]1O` [ANDROGRAPHOLIDE], for which the inhibition result in the data set with NIH3T3 [2], with NIH3T3 [3], with NIH3T3 [4], with NIH3T3 [5], with NIH3T3 [6] and with NIH3T3 [7] was “Active” in each case. The inhibition at 80 µM in data set [9] turned out to be 26.4%. The molecule further registered an inhibition at 10 µM in [10] of 10.4%. Moreover, the half-maximal inhibitory concentration (IC50) in the data set on NIH3T3 [1] (setting [13]) turned out to be 95.3 µM.
For the molecule `C=C1CC[C@@H]2[C@](C)(CO)[C@H](O)CC[C@@]2(C)[C@@H]1C/C=C1\C=COC1=O`, in the data set with NIH3T3 [1] (nih3t3), the 50% inhibitory concentration (IC50) result is on record as “Not Active”.
In the case of `C=C1CC[C@H]2[C@@](C)(CC[C@@H](OC(C)=O)[C@@]2(C)C(=O)OCc2ccccc2)[C@@H]1/C=C/C1=CCOC1=O`, in the data set on NIH3T3 [1] (setting [13]), the IC50 turned out to be 52.7 µM.
The same measure, in the same setting: the same measure for `C=C1CC[C@H]2[C@@](C)(CC[C@@H](O)[C@@]2(C)C(=O)OCc2ccccn2)[C@@H]1/C=C/C1=CCOC1=O`: 80.2 µM.
With `C=C1CC[C@H]2[C@@](C)(CC[C@@H](OC(C)=O)[C@@]2(C)C(=O)OCc2ccccn2)[C@@H]1CCC1=CCOC1=O`, in the data set with NIH3T3 [1] (setting [13]), the half-inhibitory concentration (IC50) is 55.5 µM.
In the case of `C=C1CC[C@@H]2[C@](C)(CO)[C@H](O)CC[C@@]2(C)[C@@H]1CCC1=CCOC1=O` [DEOXYANDROGRAPHOLIDE], the inhibition entry in the data set on NIH3T3 [2], with NIH3T3 [3], with NIH3T3 [4], in the data set on NIH3T3 [5], in the data set with NIH3T3 [6] and in the data set on NIH3T3 [7] was “Active” in each case. In addition, the IC50 with NIH3T3 [1] (setting [13]) was determined as 176 µM.
For `C=C1CC[C@H]2[C@@](C)(CC[C@@H](OC(C)=O)[C@@]2(C)C(=O)OCc2ccccc2)[C@@H]1C/C=C1\C=COC1=O`, the half-maximal inhibitory concentration (IC50) with NIH3T3 [1] (setting [13]) worked out at 78 µM.
Same read-out and setting: the same measure for `C=C1CC[C@H]2[C@@](C)(CC[C@@H](OC(C)=O)[C@@]2(C)C(=O)OC)[C@@H]1C/C=C1\C=COC1=O`: 69.7 µM; for `C=C1CC[C@H]2[C@@](C)(CC[C@@H](OC(C)=O)[C@@]2(C)C(=O)OC)[C@@H]1CCC1=CCOC1=O`: 80.6 µM.
As to `C=C1CC[C@H]2[C@@](C)(CC[C@@H](OC(C)=O)[C@@]2(C)C(=O)OCc2ccccc2)[C@@H]1CCC1=CCOC1=O`, the inhibition entry with NIH3T3 [2], in the data set with NIH3T3 [3], in the data set on NIH3T3 [4], in the data set with NIH3T3 [5], in the data set on NIH3T3 [6] and in the data set on NIH3T3 [7] was “Active” throughout. Moreover, the figures for the Ratio in the data set with NIH3T3 [8], in the data set with NIH3T3 [11] and in the data set with NIH3T3 [12] were 0.4, 0.38 and 0.46, respectively. Moreover, 80 µM produced 55.7% inhibition in data set [9]. In data set [10], this molecule yielded an inhibition at 10 µM of 6.6%. In the data set on NIH3T3 [1] (setting [13]), the IC50 amounted to 12.9 µM.
With `C=C1CC[C@H]2[C@@](C)(CC[C@@H](O)[C@@]2(C)C(=O)OC)[C@@H]1/C=C/C1=CCOC1=O`, the IC50 in the data set on NIH3T3 [1] (setting [13]) is 111 µM.
